Reference: paper PMC6118327 (Biochimica et biophysica acta. Biomembranes, 2017)

T1: mUCP1 (Mus musculus, UniProt P12242)
T1 sequence (P12242 1-307): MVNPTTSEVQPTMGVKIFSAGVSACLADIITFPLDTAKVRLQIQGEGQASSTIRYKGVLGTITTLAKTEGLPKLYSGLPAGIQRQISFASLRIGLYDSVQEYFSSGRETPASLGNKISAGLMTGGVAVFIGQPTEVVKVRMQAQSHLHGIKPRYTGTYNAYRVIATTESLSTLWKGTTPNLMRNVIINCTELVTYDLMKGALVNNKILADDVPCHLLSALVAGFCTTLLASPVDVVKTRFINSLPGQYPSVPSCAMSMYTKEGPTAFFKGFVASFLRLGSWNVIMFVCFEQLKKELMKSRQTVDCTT

T2: mUCP1R183T (Mus musculus, UniProt P12242, R183T)
T2 sequence (P12242 1-307 R183T): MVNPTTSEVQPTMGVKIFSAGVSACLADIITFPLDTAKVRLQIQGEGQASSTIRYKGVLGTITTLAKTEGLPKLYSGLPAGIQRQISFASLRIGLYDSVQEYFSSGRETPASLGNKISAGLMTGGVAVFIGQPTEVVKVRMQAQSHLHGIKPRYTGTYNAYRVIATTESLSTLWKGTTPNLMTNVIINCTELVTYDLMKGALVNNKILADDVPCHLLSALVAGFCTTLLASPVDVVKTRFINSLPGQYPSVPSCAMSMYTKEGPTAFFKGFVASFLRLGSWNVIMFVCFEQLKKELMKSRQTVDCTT

T3: mUCP1 R84Q (Mus musculus, UniProt P12242, R84Q)
T3 sequence (P12242 1-307 R84Q): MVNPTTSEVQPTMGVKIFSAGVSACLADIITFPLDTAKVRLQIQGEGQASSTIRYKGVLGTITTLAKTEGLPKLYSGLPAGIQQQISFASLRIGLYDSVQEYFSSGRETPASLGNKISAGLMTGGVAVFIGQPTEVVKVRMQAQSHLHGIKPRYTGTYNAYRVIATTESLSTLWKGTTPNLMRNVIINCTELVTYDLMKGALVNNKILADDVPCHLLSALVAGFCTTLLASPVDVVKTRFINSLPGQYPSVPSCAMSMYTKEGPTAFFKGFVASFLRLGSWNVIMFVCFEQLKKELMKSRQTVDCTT

T4: mUCP3 (Mus musculus, UniProt P56501)
T4 sequence (P56501 1-308): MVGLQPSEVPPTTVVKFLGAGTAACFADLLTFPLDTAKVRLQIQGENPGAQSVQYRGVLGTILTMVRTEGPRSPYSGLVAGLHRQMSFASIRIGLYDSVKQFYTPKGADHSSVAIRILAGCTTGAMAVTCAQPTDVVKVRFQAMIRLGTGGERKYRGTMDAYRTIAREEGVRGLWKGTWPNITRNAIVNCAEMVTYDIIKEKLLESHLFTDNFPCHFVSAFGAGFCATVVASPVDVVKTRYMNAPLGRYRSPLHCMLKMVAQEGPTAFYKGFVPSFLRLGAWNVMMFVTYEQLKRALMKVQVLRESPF

T5: mUCP3R84Q (Mus musculus, UniProt P56501, R84Q)
T5 sequence (P56501 1-308 R84Q): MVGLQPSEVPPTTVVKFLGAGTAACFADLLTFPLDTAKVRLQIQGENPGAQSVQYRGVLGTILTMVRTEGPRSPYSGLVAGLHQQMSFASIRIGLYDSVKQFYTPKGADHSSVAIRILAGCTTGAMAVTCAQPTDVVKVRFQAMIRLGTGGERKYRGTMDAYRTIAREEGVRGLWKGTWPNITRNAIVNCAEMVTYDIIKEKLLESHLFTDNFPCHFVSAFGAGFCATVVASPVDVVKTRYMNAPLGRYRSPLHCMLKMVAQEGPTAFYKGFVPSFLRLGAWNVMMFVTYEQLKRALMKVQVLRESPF

T6: mUCP1R277L (Mus musculus, UniProt P12242, R277L)
T6 sequence (P12242 1-307 R277L): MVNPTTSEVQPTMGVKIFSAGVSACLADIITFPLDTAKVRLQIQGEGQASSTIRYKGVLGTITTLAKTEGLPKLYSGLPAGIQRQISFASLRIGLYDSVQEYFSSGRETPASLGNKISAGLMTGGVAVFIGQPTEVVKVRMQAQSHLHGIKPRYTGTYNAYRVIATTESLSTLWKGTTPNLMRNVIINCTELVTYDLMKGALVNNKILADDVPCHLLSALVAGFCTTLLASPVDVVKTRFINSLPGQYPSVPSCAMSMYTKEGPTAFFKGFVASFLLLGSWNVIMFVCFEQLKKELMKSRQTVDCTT

B1: mUCP3: recombinant mouse uncoupling protein 3 reconstituted in planar lipid membranes (protein, UniProt P56501 1-308, looked up)
Putative mitochondrial …: MVGLQPSEVPPTTVVKFLGAGTAACFADLLTFPLDTAKVRLQIQGENPGAQSVQYRGVLGTILTMVRTEGPRSPYSGLVAGLHRQMSFASIRIGLYDSVKQFYTPKGADHSSVAIRILAGCTTGAMAVTCAQPTDVVKVRFQAMIRLGTGGERKYRGTMDAYRTIAREEGVRGLWKGTWPNITRNAIVNCAEMVTYDIIKEKLLESHLFTDNFPCHFVSAFGAGFCATVVASPVDVVKTRYMNAPLGRYRSPLHCMLKMVAQEGPTAFYKGFVPSFLRLGAWNVMMFVTYEQLKRALMKVQVLRESPF

Experiments:
mUCP1 [1] = biological target: T1, mUCP1; format: biochemical; settings: for maximum inhibition of mUCP1 / extent of inhibition at high PN concentration: 15 mol% AA; for extent of inhibition at high PN concentration: DOPC/DOPE/CL membranes, pH 7.35, 32°C
How it was run: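 Inclusion-body mouse protein reconstituted into DOPC/DOPE/CL (45:45:10) proteoliposomes. Planar bilayers made at 1.5 mg/ml lipid, AA 10 or 15 mol% in the lipid solution, sulfate/MES/Tris/EGTA buffer pH 7.35, 32°C. I/V swept −50 to +50 mV; G at zero voltage from linear fit, normalised to AA-only and UCP+AA membranes. Titrations of nucleotides or phosphate fitted by four-parameter logistic for IC50 and maximum inhibition. AA comparison used 1 mM ATP, 2 mM ADP, 2 mM AMP. Mean ± SD, ≥3 experiments.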

mUCP1R183T = biological target: T2, mUCP1R183T; test: Relative conductance of UCP1 mutant in planar bilayer membranes; format: biochemical; settings: PN 5 mM; 15 mol% AA
How it was run: (§1)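 Arginine point mutants made by site-directed mutagenesis, expressed in E. coli Rosetta and reconstituted like wild type. Planar DOPC/DOPE/CL (45:45:10) bilayers carried 15 mol% AA; buffer pH 7.35, 32°C. Relative conductance compared with wild type after nucleotide addition: UCP1 mutants 5 mM ATP, ADP or AMP; UCP3 mutant 2 mM ATP, 4 mM ADP or 8 mM AMP. Mean ± SD, ≥3 experiments.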

mUCP1 R84Q = biological target: T3, mUCP1 R84Q; test: as above; format: biochemical; settings: PN 5 mM; 15 mol% AA
How it was run: as §1

mUCP3 [2] = biological target: T4, mUCP3; format: biochemical; settings: for dependence of mUCP3 inhibition on AA concentration: 10 vs 15 mol% AA, 1 mM ATP, 2 mM ADP, 5 mM AMP
How it was run: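 Recombinant mouse protein reconstituted into DOPC/DOPE/CL (45:45:10) liposomes. Bilayers formed at 1.5 mg/ml lipid, 6 μg protein/mg lipid, AA 10 or 15 mol%. Run in 50 mM Na₂SO₄/10 mM MES/10 mM Tris/0.6 mM EGTA, pH 7.35, 32°C. I/V recorded −50 to +50 mV, including with 2 mM ATP. G from linear fit at 0 mV gives relative conductance. IC50 and maximum inhibition come from a four-parameter logistic fit. AA-dependence tested at 1 mM ATP, 2 mM ADP, 5 mM AMP. Mean ± SD, ≥3 experiments.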

mUCP3R84Q = biological target: T5, mUCP3R84Q; test: Relative conductance of UCP3 mutant in planar bilayer membranes; format: biochemical; settings: 2 mM ATP, 4 mM ADP or 8 mM AMP; 15 mol% AA
How it was run: as §1

mUCP1 [3] = biological target: T1, mUCP1; test: AFM recognition imaging and force spectroscopy, PN-UCP bond lifetime; format: binding; settings: for change of UCP1-PN lifetime with AA concentration: 15 mol% vs 10 mol% AA; for lifetime of mUCP1-PN interaction: PN bound to AFM tip, supported EPL membranes, pH 7.35, 21°C
How it was run: (§2)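 Mouse protein from E. coli inclusion bodies, solubilised in 2% SLS and reconstituted into EPL liposomes. Proteoliposomes incubated 10 min on fresh mica to form supported bilayers. For AA competition, mixed with AA liposomes to 1 mg/ml final lipid. AFM tips carried EDA-ATP, -ADP or -AMP via PEG-acetal linker. Recognition imaging plus force spectroscopy run in 50 mM Na₂SO₄/10 mM MES/10 mM Tris/0.6 mM EGTA, pH 7.35, 21°C. Lifetimes from maximum-likelihood Bell-Evans fits; mean ± SD, ≥3 experiments.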

mUCP3 [4] = biological target: T4, mUCP3; test: as above; format: binding; settings: for change of UCP3-PN lifetime with AA concentration: 15 mol% vs 10 mol% AA; for lifetime of mUCP3-PN interaction: PN bound to AFM tip, supported EPL membranes, pH 7.35, 21°C
How it was run: as §2

mUCP1R277L = biological target: T6, mUCP1R277L; test: Relative conductance of UCP1 mutant in planar bilayer membranes; format: biochemical; settings: PN 5 mM; 15 mol% AA
How it was run: as §1

mUCP3 [5] = biological target: T4, mUCP3; format: biochemical; settings: membrane reconstituted with AA and mUCP3, pH gradient; seven independent experiments
[6] = lower FFA concentrations vs 15 mol% AA
[7] = DOPC/DOPE/CL membranes, 15 mol% AA, pH 7.35, 32°C

| maximum inhibition of mUCP1 (mUCP1 [1]) | extent of inhibition at high PN concentration (mUCP1 [1]) | change in maximum inhibition of mUCP1 at lower FFA concentration (mUCP1 [1]; [6]) | effect of FFA concentration on IC50 of mUCP1 inhibition (mUCP1 [1]; [6]) | inhibition of mutant compared to mUCP1 wt (mUCP1R183T) | inhibition of mutant compared to mUCP1 wt (mUCP1 R84Q) | dependence of mUCP3 inhibition on AA concentration (mUCP3 [2]) | inhibition of mutant compared to wild type mUCP3 (mUCP3R84Q) | change of UCP1-PN lifetime with AA concentration (mUCP1 [3]) | lifetime of mUCP1-PN interaction (mUCP1 [3]) [s] | change of UCP3-PN lifetime with AA concentration (mUCP3 [4]) | lifetime of mUCP3-PN interaction (mUCP3 [4]) [s] | inhibition of mutant compared to mUCP1 wt (mUCP1R277L) | extent of inhibition at high inhibitor concentration (mUCP3 [2]; [7]) | membrane total conductance after addition of α-cyclodextrin (mUCP3 [2]; extraction of FA from the membrane) | current I and total membrane conductance G after addition of inhibitor (mUCP3 [2]; 2 mM ATP, 15 mol% AA) | PN concentration at which maximum inhibition is achieved (mUCP3 [2]; [7]) | proton transport rate κ (mUCP3 [5]) [s⁻¹] | Molecule |
| --- | --- | --- | --- | --- | --- | --- | --- | --- | --- | --- | --- | --- | --- | --- | --- | --- | --- | --- |
| lower than 100% | partially inhibit | No change | affected | impaired inhibition | did not affect | less | decreased the strength | significantly increased | 0.75 | not significant | 0.56 |  |  |  |  |  |  | Nc1ncnc2c1ncn2[C@@H]1O[C@H](COP(=O)(O)OP(=O)(O)O)[C@@H](O)[C@H]1O [ADP] |
| lower than 100% | partially inhibit |  |  |  | did not affect |  | did not affect | unaffected | 0.16 | unaffected | 0.13 | no longer able to inhibit | fully inhibit |  |  |  |  | Nc1ncnc2c1ncn2[C@@H]1O[C@H](COP(=O)(O)O)[C@@H](O)[C@H]1O [AMP] |
|  |  |  |  |  |  |  |  |  |  |  |  |  |  | decrease of membrane total conductance |  |  |  | OC[C@H]1O[C@@H]2O[C@H]3[C@H](O)[C@@H](O)[C@@H](O[C@H]4[C@H](O)[C@@H](O)[C@@H](O[C@H]5[C@H](O)[C@@H](O)[C@@H](O[C@H]6[C@H](O)[C@@H](O)[C@@H](O[C@H]7[C@H](O)[C@@H](O)[C@@H](O[C@H]1[C@H](O)[C@H]2O)O[C@@H]7CO)O[C@@H]6CO)O[C@@H]5CO)O[C@@H]4CO)O[C@@H]3CO [α-cyclodextrin, alpha-cyclodextrin] |
|  |  |  |  | similarly reduced | similarly reduced | higher at lower AA concentration | decreased the strength | significantly increased | 1.12 | significantly increased | 1.33 | similarly reduced |  |  | decreased | approx. 4 mM |  | Nc1ncnc2c1ncn2[C@@H]1O[C@H](COP(=O)(O)OP(=O)(O)OP(=O)(O)O)[C@@H](O)[C@H]1O [ATP] |
|  |  |  |  |  |  |  |  |  |  |  |  |  |  |  |  |  | 2.56 ± 0.79 | B1 |
